Screens (PubChem BioAssay)
Most compounds without a hit are left out; they make up all but 2% or so of the library.
HSP90 refold inh = blocks HSP90-mediated luciferase refolding in reticulocyte lysate. Rabbit reticulocyte lysate, luciferase refolding luminescence, 3 h. inhibition, % at 5.6 µM. 290,000 tested, 0.91% active;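 active means inhibition above the screen-wide mean plus 3 SD, computed separately per campaign, cut at about 16% in these data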;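 further: 0% = DMSO wells and 100% = 60 µM geldanamycin wells; inhibitors lower the luminescence because luciferase stays unfolded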
STAT3 inh = reduces IL-6 driven STAT3 reporter signal; U3A cells, IL-6 STAT3-luciferase reporter, luminescence; host cell line lacks STAT1; inhibition, % at 5.5 µM; 190,000 tested, 0.89% active; AID 862;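 active means inhibition above the mean inhibition across all screened compounds plus 3 SD, cut at about 44% in these data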;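 further: 0% = DMSO only wells and 100% = 100 µM nifuroxazide control wells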
STAT1 blocker = STAT1 signaling inhibition. inhibition, % at 5.5 µM. 200,000 tested, 0.35% active. NIH 3T3 STAT1-luciferase reporter, IFN-gamma, luminescence. AID 920;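 active means inhibition above a set limit, the mean inhibition across all tested compounds plus 3 SD, cut at about 34% in these data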;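 further: 0% = IFN-gamma with DMSO and 100% = IFN-gamma with 300 µM nifuroxazide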
STAT3 act = activators of IL-6 induced STAT3 signaling | U3A cells, IL-6 STAT3-luciferase reporter, luminescence; 100% = signal with IL-6 EC80 alone | activation (% of control), % at 5.6 µM | 190,000 tested, 0.91% active;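 active means activation above the screen-wide mean of compound activation plus 3 SD, cut at about 130% in these data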;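 further: 0% = background luminescence of wells with medium and substrate only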
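System – human U3A cells carrying STAT3-luciferase construct · Probe or stimulus – Interleukin-6, 33 ng/mL · Schedule – compound 1 h, then IL-6 6 h at 37 °C · Signal – luminescence from STAT3-driven luciferase reporter · Evaluation – percent of IL-6-only median luminescence · Benchmarks – IL-6-only high control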
HSP90 confirm = confirmation of HSP90 inhibitors | shares compounds with HSP90 refold inh | rabbit reticulocyte lysate, luciferase refolding luminescence, 3 h | inhibition, % at 5.9 µM | 2,300 tested, 64% active | AID 1846; in the data active means inhibition above about 18%;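 further: 0% = vehicle wells and 100% = reference inhibitor wells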
FLuc counter = blocks native firefly luciferase in HSP90 counter-screen | shares compounds with HSP90 refold inh | purified native firefly luciferase, luminescence | inhibition, % at 5.9 µM | 2,300 tested, 48% active;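 active means inhibition above the mean inhibition of all tested sample wells plus 3 SD, cut at about 10% in these data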;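 further: 0% = DMSO with luciferase and 100% = wells lacking luciferase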
Target sequence (P08659 whole entry, looked up): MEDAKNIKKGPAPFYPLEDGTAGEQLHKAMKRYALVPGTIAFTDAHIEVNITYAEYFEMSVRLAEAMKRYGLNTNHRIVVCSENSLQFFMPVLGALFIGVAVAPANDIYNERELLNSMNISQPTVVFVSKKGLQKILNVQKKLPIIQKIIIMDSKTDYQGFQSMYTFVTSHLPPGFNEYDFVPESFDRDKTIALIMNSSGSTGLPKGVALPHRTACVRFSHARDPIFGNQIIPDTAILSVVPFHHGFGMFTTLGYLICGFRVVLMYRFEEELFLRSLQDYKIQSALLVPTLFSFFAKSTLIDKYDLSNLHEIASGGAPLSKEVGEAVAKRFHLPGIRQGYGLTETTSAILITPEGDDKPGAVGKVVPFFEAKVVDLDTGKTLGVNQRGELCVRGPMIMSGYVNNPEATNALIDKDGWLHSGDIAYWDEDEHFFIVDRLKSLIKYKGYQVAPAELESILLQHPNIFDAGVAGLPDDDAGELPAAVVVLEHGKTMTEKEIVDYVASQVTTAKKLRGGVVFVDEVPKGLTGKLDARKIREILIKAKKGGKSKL
Numbers without * were called inactive; . = not tested or not shown.

SMILES	HSP90 refold inh	STAT3 inh	STAT1 blocker	STAT3 act	HSP90 confirm	FLuc counter
CCN1CCN(CC(=O)Nc2c(OC)cccc2OC)CC1	-3	.	.	.	.	.
COC(=O)c1ccccc1NC1=C/C(=N\S(=O)(=O)c2ccc(C(=O)O)cc2)c2ccccc2C1=O	77*	.	.	.	92*	3
O=C(O)CSCC(=O)Nc1ccc(C2CCCCC2)cc1	52*	93*	52*	23	57*	-14
C/C(=N\Nc1nc(C(=O)O)cs1)c1ccccc1	29*	-7	0	106	-5	-7
CCOc1ccc(OCc2ccc(C(=O)NCc3ccncc3)o2)cc1	18*	6	-7	94	19*	-4
COc1ccc(OC)c(/C=N/Nc2nncn2/N=C/c2cc(OC)ccc2OC)c1	42*	-8	-2	107	-2	-12
O=C(COc1ccc(Br)cc1Cl)NC1CCCCC1	-3	-4	-43	108	.	.
O=C(NC1CCCCCCC1)c1cc(F)c(F)cc1Cl	-3	-6	-32	115	.	.
Cc1ccc(C)c(C(=O)COc2ccc(C)nc2[N+](=O)[O-])c1	7	-8	3	104	.	.
O=C(O)c1ccc(NC(=S)NC(=O)c2cncc(Br)c2)cc1	51*	.	.	.	25*	-2
COc1cccc(C(=O)Cn2c(NCCO)nc3ccccc32)c1	2	6	6	97	.	.
CCc1ccccc1N(CC(=O)N1CCCC1)S(C)(=O)=O	22*	.	.	.	-3	-2
CCOC(=O)c1ccc(S(=O)(=O)N2CCN(c3ccccn3)CC2)cc1	-3	.	.	.	.	.
Nc1ccccc1SSc1ccccc1N	11	.	.	.	36*	8
Cn1cnnc1SCC(=O)Nc1sc2c(c1C(N)=O)CCC2	22*	-3	5	105	5	-6
O=C(c1ccc2nc(N3CCOCC3)sc2c1)N1CCC(Cc2ccccc2)CC1	-2	6	-6	99	.	.
O=C(N/N=C/c1cccnc1)c1cccc(Br)c1	0	.	.	.	.	.
COc1ccc(-c2sc(Nc3ccc(F)c(F)c3F)nc2CCC(=O)NN)cc1	14	.	.	.	.	.
CCOC(=O)C1(CCOc2ccccc2)CCN(Cc2ccc3nonc3c2)CC1	-2	5	-2	100	.	.
CCn1cc(C(=O)NCCC(=O)OC)c(=O)c2cc3c(cc21)OCO3	2	.	.	.	.	.
CCCCNC(=O)COC(=O)c1c2c(nc3ccccc13)CCC2	33*	.	.	.	6	-5
CCN(CC)C(=O)CN1CCN(Cc2ccc3c(c2)OCO3)CC1	7	.	.	.	.	.
O=C(O)c1ccccc1NC(=O)c1cc2ccccc2oc1=O	23*	.	.	.	2	-6
O=C(/C=C\Nc1ccccn1)c1ccccc1	39*	85*	45*	33	74*	70*
Cc1cc(-c2nnc(CCC(=O)N(CC3CCC3)CC3CCCO3)o2)no1 (configuration not stated)	-12	-10	-24	113	.	.
SMILES	HSP90 refold inh	STAT3 inh	STAT1 blocker	STAT3 act	HSP90 confirm	FLuc counter
O=C(Nc1ccc(Br)cc1)c1ccc2ncsc2c1	43*	.	.	.	45*	28*
CCOc1ccc(-c2nc(CN3CCCCC3CCn3cccn3)c(C)o2)cc1 (configuration not stated)	18*	.	.	.	36*	0
CS(=O)(=O)c1ccccc1-c1nc(-c2ccc(C(F)(F)F)cc2)no1	1	24	11	82	.	.
Cc1ccc(C(=O)CN2/C(=C(\O)c3ccccc3)C(=O)c3ccccc3S2(=O)=O)c(C)c1	40*	-16	-4	115	14	0
CCOC(=O)C1(Cc2cccc(OC)c2)CCCN(Cc2cc(OC)c(O)c(OC)c2)C1 (configuration not stated)	-3	.	.	.	.	.
O=C(O)CSc1nnc(Cn2nnc3ccccc32)n1CCc1ccccc1	25*	10	12	96	-8	-5
COCCn1c(C)cc(C(=O)COC(=O)c2ccc(NC(=O)CC#N)cc2)c1C	19*	-3	-37	106	10	14*
O=C(NCc1ccccc1)c1cccc(COc2ccc(Cl)cc2)c1	-1	5	-26	101	.	.
Nn1cnnc1SCC(=O)Nc1ccc(C2CCCCC2)cc1	0	-1	-19	107	.	.
COc1cc(C(=O)Nc2nnc(C3=COCCO3)o2)cc(OC)c1OC	-2	.	.	.	.	.
CCCCOc1ccc(-c2cc(C(=O)NNC(=S)NCC)c3ccccc3n2)cc1	30*	87*	59*	28	52*	-2
Cc1ccc(C(=O)NCc2ccc(N3CCN(C)CC3)cc2)cc1C	22*	.	.	.	0	-9
CCOC(=O)N1CCN(C(=O)c2ccc3nc(N4CCCCC4)sc3c2)CC1	22*	-2	2	105	23*	-6
COC(=O)c1ccc(COc2ccc(C=O)cc2)o1	0	.	.	.	.	.
Nc1ccc(-c2nc3ccccc3s2)cn1	-4	.	.	.	.	.
CC1=C(C(=O)OCc2ccccc2)C(c2ccc(Cl)cc2)NC(=O)N1CCCC(=O)O (configuration not stated)	-4	.	.	.	.	.
CCCOc1ccc(C(=O)Nc2nc(C)c(Cc3ccc4c(c3)OCO4)s2)cc1	24*	0	-11	98	3	-12
CC1CCN(c2nc3ccc(C(=O)N4CCN(Cc5ccccc5)CC4)cc3s2)CC1	70*	11	-33	98	65*	10*
CN(C(=O)CCCN1C(=O)c2cccc3cccc(c23)C1=O)c1ccccc1	1	-2	2	101	.	.
CCOc1ccc(OCc2cccc(C(=O)N/N=C/c3cccnc3)c2)cc1	31*	96*	62*	19	23*	-4
Cc1ccccc1OCC(=O)N(CC(C)C)c1c(N)n(CC(C)C)c(=O)[nH]c1=O	45*	.	.	.	-2	-2
Cc1sc2ncn(CC(=O)NCCCC(=O)Nc3ccc(C(C)C)cc3)c(=O)c2c1C	2	.	.	.	.	.
Cc1ccc(NC(=O)C2CCN(c3ncnc4c3nc3n4CCCCC3)CC2)nc1	34*	.	.	.	-10	-22
CCc1ccc(NC(=O)c2[nH]c(C)c(C(C)=O)c2C)cc1	-1	.	.	.	.	.
COc1ccc2ccccc2c1CNC(C)CCc1ccccc1 (configuration not stated)	5	.	.	.	.	.
SMILES	HSP90 refold inh	STAT3 inh	STAT1 blocker	STAT3 act	HSP90 confirm	FLuc counter
CCn1c(C)nc2cc(N)ccc21	34*	.	.	.	8	-2
Cc1c(S(=O)(=O)N2CCN(c3ccccc3)CC2)c(=O)n(C)c(=O)n1C	-1	.	.	.	.	.
CC(C)C[C@@H](NC(=O)C1CCC(CNC(=O)[C@H](Cc2ccccc2)NC(=O)OC(C)(C)C)CC1)C(=O)O (some centres not stated)	-4	.	.	.	.	.
CS(=O)(=O)N(CC(=O)O)c1ccc(Oc2ccccc2)cc1	17*	0	-2	101	3	-3
Cc1cccc(C)c1NC(=O)/C(C#N)=C/c1ccc(-c2ccc(C(=O)O)cc2)o1	34*	.	.	.	36*	-9
CCc1ccc(C2c3[nH]c4ccccc4c3CCN2C(=O)CNC(N)=O)cc1 (configuration not stated)	2	-18	0	122	.	.
CC(C)n1nnnc1SCC(=O)NC1CCCC1	-2	.	.	.	.	.
O=C1c2ccccc2C(=O)N1CCCCN(C(=O)c1ccco1)c1ccc(Cl)cc1	6	10	8	94	.	.
CCOc1ccc(-c2ccc(SCc3ccccn3)nn2)cc1	-3	26	-33	85	.	.
COc1ccc(S(=O)(=O)N2CCN(Cc3cccc(OC)c3OC)CC2)cc1	2	.	.	.	.	.
